These results are taken from ChEMBL document CHEMBL1133633, “Anti-Helicobacter pylori agents. 4. 2-(Substituted guanidino)-4-phenylthiazoles and some structurally rigid derivatives” (2000).

For test [1], the species on record is Cavia porcellus. Briefly: Inhibition of histamine stimulated chronotropic response in isolated guinea pig right atrium (1*10e-6 g/mL). The test is classed as functional, Cardiac atrium. Summed up:
(§1)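 Guinea pig right atrial strip, under 0.3-0.6 g initial tension in Tyrode solution at 30 °C, gassed with 95% O₂-5% CO₂; beating rate recorded by transducer. Histamine hydrochloride (1 × 10^-6 g/mL) raised rate. Test compound (1 × 10^-6 g/mL) was added 30 min after histamine washout. Percent inhibition compares histamine-induced rate increases before and 30 min after dosing.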

Test [2] deals with Rattus norvegicus. Description: Inhibition of histamine stimulated gastric acid secretion in lumen perfused stomach of anesthetized rats (1 mg/kg iv). The test is classed as functional. Summed up:
(§2)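 Male Sprague-Dawley rats (~250 g), fasted 24 h, anesthetized with urethane 1.25 g/kg ip. The opened stomach was lumen-perfused with saline, and the perfusate was titrated with 25 mM NaOH by autotitrator. Inhibition of histamine-stimulated acid output was measured after 1 mg/kg iv dosing; n = 2.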

Test [3] has as its system Helicobacter pylori. Description: The lowest drug concentration that inhibited macroscopic colonial growth against Helicobacter pylori; value ranges from 0.2-0.78. The format is functional. Summed up: (§3)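 Agar dilution. Strains were precultured 3 days at 37 °C on Brucella agar with 3% horse serum and 2% starch, then suspended in buffered saline to McFarland No. 1. A 10²-fold dilution was spotted by multipoint replicator onto Brucella agar with 7% lysed horse blood carrying serial 2-fold drug dilutions. Plates were incubated 3 days at 37 °C under 10% CO₂. MIC is the lowest concentration preventing macroscopic colonial growth. Mean and range come from 10 strains: 8001, 8003, 8004, 8007, 8008, 8009, 8011, 9005, FP1530 and FP1532.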

Test [4] relates to Helicobacter pylori. Briefly: microbe, parasite or virus in culture.
Test [5] has as its system Helicobacter pylori. Briefly: The lowest drug concentration that inhibited macroscopic colonial growth against Helicobacter pylori; value ranges from 1.56-3.13. The format is functional. The essentials: as §3
For test [6], the system named is Helicobacter pylori. Briefly: The lowest drug concentration that inhibited macroscopic colonial growth against Helicobacter pylori; value ranges from 12.5-100. The format is functional. Summed up:
as §3

In test [7] the test system is Helicobacter pylori. Description: The lowest drug concentration that inhibited macroscopic colonial growth against Helicobacter pylori; Value ranges from 6.25-50. The test is classed as functional. Summed up: as §3
The subject of test [8] is Helicobacter pylori. Description: The lowest drug concentration that inhibited macroscopic colonial growth against Helicobacter pylori; value ranges from 0.39-1.56. The format is functional. Summed up:
as §3

The test system of test [9] is Neisseria gonorrhoeae. Description: Antimicrobial activity was measured against Neisseria gonorrhoeae organism. The test is classed as functional.
Test [10] has as its system Helicobacter pylori. Description: The lowest drug concentration that inhibited macroscopic colonial growth against Helicobacter pylori; Value ranges from 1.56-25. The test is classed as functional. Summed up:
as §3

Test [11] relates to Bacteroides fragilis. Description: Antimicrobial activity was measured against B. fragilis range; Value ranges from 0.39-0.78. The test is classed as functional.
In test [12] the test system is Campylobacter jejuni. Briefly: Antimicrobial activity was measured against Campylobacter jejuni organism; Value ranges from 0.78-100. The format is functional.
For test [13], the system named is Neisseria meningitidis. Description: Antimicrobial activity was measured against Neisseria meningitidis organism. The format is functional.
The test system of test [14] is Clostridium perfringens. Briefly: Antimicrobial activity was measured against Clostridium perfringens organism; Value ranges from 0.78-3.13. The format is functional.
For test [15], the system named is Clostridioides difficile. Description: Antimicrobial activity was measured against Clostridium difficile organism; Value ranges from 0.1-0.39. The format is functional.
In test [16] the test system is Helicobacter pylori. Description: The lowest drug concentration that inhibited macroscopic colonial growth against Helicobacter pylori. The format is functional. Summed up: as §3
Test [17] concerns Helicobacter pylori. Briefly: The lowest drug concentration that inhibited macroscopic colonial growth against Helicobacter pylori; Value ranges from 0.1-0.39. The test is classed as functional. Summed up:
as §3

The species entered for test [18] is Cavia porcellus. Briefly: Inhibition of histamine stimulated chronotropic response in isolated guinea pig right atrium. The test is classed as functional, Cardiac atrium. Summed up:
as §1

For test [19], the system named is Clostridioides difficile. Briefly: Antimicrobial activity was measured against Clostridium difficile organism. The test is classed as functional.
The test system of test [20] is Bacteroides fragilis. Description: Antimicrobial activity was measured against Bacteroides fragilis organism. The format is functional.
For test [21], the system named is Helicobacter pylori. Description: Antimicrobial activity was measured against Helicobacter pylori organism. Value ranges from (0.2-0.39). The test is classed as functional. The essentials:
as §3

Test [22] relates to Clostridium perfringens. Briefly: Antimicrobial activity was measured against Clostridium perfringens organism. The format is functional.
Test [23] deals with Helicobacter pylori. Description: The lowest drug concentration that inhibited macroscopic colonial growth against Helicobacter pylori; value ranges from 0.2-0.39. The format is functional. Summed up: as §3
For test [24], the system named is Campylobacter jejuni. Briefly: Antimicrobial activity was measured against Campylobacter jejuni organism. The test is classed as functional.
The test system of test [25] is Helicobacter pylori. Briefly: The lowest drug concentration that inhibited macroscopic colonial growth against Helicobacter pylori; value ranges from 0.39-0.78. The test is classed as functional. Summed up:
as §3

Test [26] concerns Helicobacter pylori. Briefly: The lowest drug concentration that inhibited macroscopic colonial growth against Helicobacter pylori; Value ranges from 3.13-12.5. The test is classed as functional. Summed up: as §3
The subject of test [27] is Clostridioides difficile. Description: Antimicrobial activity was measured against Clostridium difficile organism; range is between (0.1-0.78). The format is functional.
Test [28] concerns Bacteroides fragilis. Description: Antimicrobial activity was measured against B. fragilis; range is between (0.2-12.5). The format is functional.
Test [29] deals with Clostridium perfringens. Briefly: Antimicrobial activity was measured against Clostridium perfringens organism; range is between (0.025-0.05). The format is functional.
Test [30] concerns Campylobacter jejuni. Briefly: Antimicrobial activity was measured against Campylobacter jejuni organism; range is between ( 0.39-6.25). The test is classed as functional.
The subject of test [31] is Helicobacter pylori. Description: The lowest drug concentration that inhibited macroscopic colonial growth against Helicobacter pylori; value range is between 0.0063-0.1. The format is functional. The essentials: as §3
Test [32] concerns Neisseria gonorrhoeae. Briefly: Antimicrobial activity was measured against Neisseria gonorrhoeae organism; range is between (0.39-100). The format is functional.
The subject of test [33] is Neisseria meningitidis. Briefly: Antimicrobial activity was measured against Neisseria meningitidis organism; range is between (0.05-0.1). The test is classed as functional.
Test [34] has as its system Helicobacter pylori. Description: The lowest drug concentration that inhibited macroscopic colonial growth against Helicobacter pylori; value ranges from 12.5-50. The format is functional. The essentials: as §3
Test [35] concerns Rattus norvegicus. Briefly: Inhibition of histamine stimulated gastric acid secretion in lumen perfused stomach of anesthetized rats. The test is classed as functional. The essentials: as §2
For test [36], the system named is Helicobacter pylori. Briefly: Determined the lowest drug concentration that inhibited macroscopic colonial growth against Helicobacter pylori. The test is classed as functional. Summed up: as §3
Test [37] is filed under the species Cavia porcellus. Description: Inhibition of histamine stimulated chronotropic response in isolated guinea pig right atrium (1x 10e-6 g/mL). The test is classed as functional, Cardiac atrium. The essentials:
as §1

The subject of test [38] is Rattus norvegicus. Briefly: Inhibition of histamine stimulated gastric acid secretion in lumen perfused stomach of anesthetized rat (1 mg/kg iv). The format is functional. Summed up:
as §2

Values after ≈ are worked out from the molar mass of the structure shown.

Usually Inhibition stands for the relative decrease from the control value, in per cent. A low value points to little suppression. On to `CC(=O)NCc1cccc(-c2csc(NC(=N)Nc3ccccc3)n2)c1`, for which the Inhibition in the test listed under Cavia porcellus [1] is given as 23%; in the test on Rattus norvegicus [2] it was 24%. The MIC against Helicobacter pylori [3] turned out to be 0.52 mg/L (≈ 1.42 µM).
With `CN/C(=N\CCSCc1nc[nH]c1C)NC#N` [CIMETIDINE], in the test with Helicobacter pylori [4], the MIC came out at 1130 mg/L (≈ 4480 µM). The Inhibition was 43% in the test filed under Cavia porcellus [1] and 53% with Rattus norvegicus [2].
In the case of `CC(=O)NCc1cccc(-c2csc(NC(=N)NCCC(c3ccccc3)c3ccccc3)n2)c1`, the MIC with Helicobacter pylori [5] is 2.5 mg/L (≈ 5.17 µM).
`CC(=O)NCc1cccc(-c2csc(N/C(N)=N/CCN(C)C)n2)c1` registered an MIC against Helicobacter pylori [6] of 57 mg/L (≈ 158 µM).
On to `COc1ccccc1CC/N=C(\N)Nc1nc2c(s1)CCOc1ccc(CNC(C)=O)cc1-2`, for which the MIC with Helicobacter pylori [7] was determined as 18.9 mg/L (≈ 40.6 µM).
As to `COCCC/N=C(\N)Nc1nc(-c2cccc(CNC(C)=O)c2)cs1`, the Inhibition in the test listed under Cavia porcellus [1] turned out to be 54%; in the test with Rattus norvegicus [2] it was 87%. Besides, the MIC against Helicobacter pylori [8] was determined as 0.96 mg/L (≈ 2.66 µM).
Take `Cc1ncc([N+](=O)[O-])n1CCO` [METRONIDAZOLE]: the MIC was > 100 mg/L with Neisseria gonorrhoeae [9]; 5.4 mg/L (≈ 31.6 µM) against Helicobacter pylori [10]; 0.59 mg/L (≈ 3.45 µM) against Bacteroides fragilis [11]; 30 mg/L (≈ 175 µM) in the test with Campylobacter jejuni [12]; > 100 mg/L in the test with Neisseria meningitidis [13]; 1.75 mg/L (≈ 10.2 µM) in the test with Clostridium perfringens [14]. Besides, the MIC with Clostridioides difficile [15] turned out to be 0.2 mg/L (≈ 1.17 µM).
`CC(=O)Nc1ccc2c(c1)-c1nc(N=C(N)N)sc1CS2`: in the test with Helicobacter pylori [16], the MIC is > 100 mg/L.
Molecule `CCCC/N=C(\N)Nc1nc(-c2cccc(CNC(C)=O)c2)cs1` registered an MIC against Helicobacter pylori [17] of 0.22 mg/L (≈ 0.637 µM). The Inhibition amounted to 74% in the test on Rattus norvegicus [2] and 84% in the test listed under Cavia porcellus [18].
For the molecule `COCC/N=C(\N)Nc1nc(-c2cccc(CNC(C)=O)c2)cs1`, the MIC was > 100 mg/L in the test with Neisseria gonorrhoeae [9]; > 100 mg/L with Clostridioides difficile [19]; > 100 mg/L against Bacteroides fragilis [20]; 0.32 mg/L (≈ 0.921 µM) in the test with Helicobacter pylori [21]; > 100 mg/L against Clostridium perfringens [22]; > 100 mg/L in the test with Neisseria meningitidis [13]. The MIC against Helicobacter pylori [23] is 0.32 mg/L (≈ 0.921 µM); with Campylobacter jejuni [24] it was > 100 mg/L. Besides, the Inhibition in the test listed under Cavia porcellus [1] came to 83%; in the test with Rattus norvegicus [2], 87%.
Turning to `CC(=O)NCc1cccc(-c2csc(NC(=N)NCCc3ccccn3)n2)c1`, the Inhibition in the test filed under Cavia porcellus [1] stood at 39%; with Rattus norvegicus [2], 14%. In addition, the MIC against Helicobacter pylori [25] was 0.49 mg/L (≈ 1.24 µM).
Consider `CCCC/N=C(\N)Nc1nc2c(s1)CCOc1ccc(CNC(C)=O)cc1-2`, for which the MIC with Helicobacter pylori [26] came to 7.7 mg/L (≈ 19.9 µM).
As for `CC1(C)S[C@@H]2[C@H](NC(=O)[C@H](N)c3ccc(O)cc3)C(=O)N2[C@H]1C(=O)O` [AMOXICILLIN], the MIC with Clostridioides difficile [27] was determined as 0.28 mg/L (≈ 0.766 µM); against Bacteroides fragilis [28] it was 2.1 mg/L (≈ 5.75 µM); against Clostridium perfringens [29] it was 0.027 mg/L (≈ 0.0739 µM); against Campylobacter jejuni [30], 2.2 mg/L (≈ 6.02 µM); with Helicobacter pylori [31], 0.021 mg/L (≈ 0.0575 µM); in the test with Neisseria gonorrhoeae [32] it was 7.7 mg/L (≈ 21.1 µM). Besides, in the test on Neisseria meningitidis [33], the MIC worked out at 0.056 mg/L (≈ 0.153 µM).
`CCO/N=C(\N)Nc1nc(-c2cccc(CNC(C)=O)c2)cs1`: the MIC in the test on Helicobacter pylori [34] turned out to be 29 mg/L (≈ 87 µM).
Molecule `CC(=O)NCc1cccc(-c2csc(N=C(N)N)n2)c1` yielded an MIC against Helicobacter pylori [16] of 16.5 mg/L (≈ 57 µM).
As for `CNC(=C[N+](=O)[O-])NCCSCc1ccc(CN(C)C)o1` [RANITIDINE], the Inhibition in the test listed under Cavia porcellus [18] worked out at 44%; in the test on Rattus norvegicus [35], 72%. Moreover, the MIC against Helicobacter pylori [36] was > 1600 mg/L.
`CC(=O)NCc1cccc(-c2csc(NC(=N)NCCCc3ccccc3)n2)c1`: the results for the Inhibition in the test listed under Cavia porcellus [37] and in the test with Rattus norvegicus [38] were 35% and 57%, respectively. In the test with Helicobacter pylori [3], this molecule yielded an MIC of 0.39 mg/L (≈ 0.957 µM).
Take `CC(=O)NCc1ccc(-c2csc(N=C(N)N)n2)cc1`: the MIC against Helicobacter pylori [16] is > 100 mg/L.
